From ChEMBL document CHEMBL5053511, “Discovery of a Novel BCL-XL PROTAC Degrader with Enhanced BCL-2 Inhibition” (J Med Chem, 2021)
Active and inactive are the calls of the source. The calls are words filed in the database; no cut-off is given here.

Assays:
MOLT-4 = test: Cytotoxicity against human MOLT-4 cells assessed as reduction in cell viability measured after 48 hrs by MTS assay; type: functional, cell-based; settings: MOLT-4, 48 h
RS4-11 [1] = test: Cytotoxicity against human RS4-11 cells assessed as reduction in cell viability measured after 48 hrs by MTS assay; type: functional, cell-based; settings: RS4-11, 48 h
RS4-11 [2] = test: Cytotoxicity against human RS4-11 cells assessed as reduction in cell viability measured after 48 hrs in presence of VHL-032 by MTS assay; type: functional, cell-based; settings: RS4-11, 48 h
Outline: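 RS4;11 cells were pretreated with 10 µM VHL-032, then exposed to compound for 48 h. Viability was read by MTS; three independent experiments in triplicate.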

[3] = biological target: T1, von Hippel-Lindau disease tumor suppressor/Bcl-2-like protein 1 (Homo sapiens, UniProt Q07817+P40337); test: Protac activity at VHL/BCL-XL in human RS4-11 cells assessed as decrease in BCL-XL protein level by densitometric analysis; type: cell-based
Outline: (§1)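 MOLT-4 or RS4;11 cells were treated at a range of concentrations for 16 h. BCL-XL was immunoblotted with β-actin loading control, and band densitometry was normalised to β-actin. Mean ± SD of three independent experiments in triplicate.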
Target sequence in this assay (Q07817 whole entry): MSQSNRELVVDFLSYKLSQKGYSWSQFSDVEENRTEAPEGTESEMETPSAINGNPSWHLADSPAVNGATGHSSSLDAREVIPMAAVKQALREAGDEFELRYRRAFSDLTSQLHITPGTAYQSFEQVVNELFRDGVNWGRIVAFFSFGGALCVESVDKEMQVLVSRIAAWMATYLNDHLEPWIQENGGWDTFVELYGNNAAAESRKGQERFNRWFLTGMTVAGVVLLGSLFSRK
Target sequence in this assay (P40337 whole entry): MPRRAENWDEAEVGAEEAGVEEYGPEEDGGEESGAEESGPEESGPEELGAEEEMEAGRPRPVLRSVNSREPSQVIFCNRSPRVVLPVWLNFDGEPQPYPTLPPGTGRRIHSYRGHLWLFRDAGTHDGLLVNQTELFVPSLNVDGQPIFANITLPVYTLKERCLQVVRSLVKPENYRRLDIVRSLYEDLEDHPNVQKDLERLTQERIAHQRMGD

[4] = biological target: T1, von Hippel-Lindau disease tumor suppressor/Bcl-2-like protein 1; test: Binding affinity to Halo-tagged VHL/HiBiT-tagged BCL-XL (unknown origin) expressed in HEK293T cells assessed as ternary complex formation at up to 100000 nM measured after 6 hrs by NanoBRET assay; type: cell-based
Outline: (§2)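 NanoBRET in live HEK 293T cells. Cells were transfected with HaloTag-VHL (1 µg), HiBit-BCL-XL or HiBit-BCL-2 (10 ng) and LgBit (10 ng). After 24 h they were seeded at 2×10^4 per well in Opti-MEM with 4% FBS, with or without HaloTag 618 ligand, and held overnight. Serial compound doses were given for 6 h at 37 °C, then Nano-Glo substrate was added and mBRET ratios read. Mean ± s.e.m. of two experiments in triplicate.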
Target sequence in this assay (P40337 whole entry, looked up): as the sequence (P40337 whole entry) above
Target sequence in this assay (Q07817 whole entry, looked up): as the sequence (Q07817 whole entry) above

[5] = biological target: Apoptosis regulator Bcl-2 (Homo sapiens, UniProt P10415); test: Displacement of biotin-tagged MRPEPATIAQELRRIGDEFNA from C-terminal His-tagged human BCL-2 (1` to 211 residues) expressed in Escherichia coli measured after 2 hrs by AlphaScreen assay
Outline: (§3)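 AlphaScreen displacement, run with or without VCB. Anti-His acceptor beads were added for 1 h at room temperature, then streptavidin donor beads for 30 min in the dark. Ki was fitted by one-site competitive model from peptide concentration and measured Kd values; reported as mean ± SD of at least two experiments in triplicate.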

Bcl-2-like protein 1 = Bcl-2-like protein 1 (Homo sapiens, UniProt Q07817); test: Displacement of biotin-tagged LWAAQRYGRELRRMSDEFEGSFKGL from human BCL-XL expressed in Escherichia coli measured after 2 hrs by AlphaScreen assay; outline: as §3
Platelet = test: Cytotoxicity against platelets in human PRP assessed as reduction in cell viability measured after 48 hrs by MTS assay; type: cell-based
Outline: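 Washed human platelets from PRP were kept in HEPES Tyrode's buffer with 1 µM PGE1 and 0.2 units/mL apyrase at 2×10^8/mL.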

[6] = Binding affinity to human BCL-XL expressed in Escherichia coli/recombinant human VHL (54 to end residues) fused to human N-terminal GST-tagged elongin-C/elongin -B/N-terminal His-tagged CUL2/Rbx1 expressed in baculovirus infected Sf21 insect cells assessed as ternary complex formation at up to 100000 nM measured after 30 mins by AlphaLISA assay
Outline: (§4)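 Cell-free ternary complex AlphaLISA: 6×His-tagged BCL-XL, BCL-2 or MCL-1 (20 nM) mixed with serially diluted compound (4× dilution) and GST-VCB (20 nM) in 25 mM HEPES pH 7.5, 100 mM NaCl, 0.1% BSA, 0.005% Tween 20. After 30 min at room temperature, glutathione donor beads were added for 15 min, then anti-His acceptor beads for 45 min in the dark. Luminescence was plotted against log compound concentration.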

[7] = Binding affinity to human BCL-XL expressed in Escherichia coli/recombinant human VHL (54 to end residues) fused to human N-terminal GST-tagged elongin-C/elongin -B/N-terminal His-tagged CUL2/Rbx1 expressed in baculovirus infected Sf21 insect cells measured after 2 hrs by AlphaScreen assay
Outline: as §3, with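 “VCB. Biotin-Bim (80 nM, for BCL-2) or biotin-Bad (16 nM, for BCL-XL) was combined with serially diluted compound and 6×His protein in 25 mM HEPES pH 7.5, 100 mM NaCl, 0.1% BSA, 0.005% Tween 20.” for “VCB.”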

[8] = biological target: T2, von Hippel-Lindau disease tumor suppressor/Apoptosis regulator Bcl-2 (Homo sapiens) (UniProt P10415+P40337); test: Binding affinity to Halo-tagged VHL/HiBiT-tagged BCL-2 (unknown origin) expressed in HEK293T cells assessed as ternary complex formation at up to 100000 nM measured after 6 hrs by NanoBRET assay; type: cell-based; outline: as §2
[9] = biological target: T1, von Hippel-Lindau disease tumor suppressor/Bcl-2-like protein 1; test: Protac activity at VHL/BCL-XL in human MOLT-4 cells assessed as decrease in BCL-XL protein level by densitometric analysis; type: cell-based; outline: as §1
Target sequence in this assay (Q07817 whole entry): as the sequence (Q07817 whole entry) above
Target sequence in this assay (P40337 whole entry): as the sequence (P40337 whole entry) above

[10] = Binding affinity to C-terminal His-tagged human BCL-2 (1 to 211 residues) expressed in Escherichia coli/recombinant human VHL (54 to end residues) fused to human N-terminal GST-tagged elongin-C/elongin -B/N-terminal His-tagged CUL2/Rbx1 expressed in baculovirus infected Sf21 insect cells measured after 2 hrs by AlphaScreen assay
Outline: as §3, with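 “VCB. Biotin-Bim (80 nM, for BCL-2) or biotin-Bad (16 nM, for BCL-XL) was combined with serially diluted compound and 6×His protein in 25 mM HEPES pH 7.5, 100 mM NaCl, 0.1% BSA, 0.005% Tween 20.” for “VCB.”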

[11] = Binding affinity to C-terminal His-tagged human BCL-2 (1 to 211 residues) expressed in Escherichia coli/recombinant human VHL (54 to end residues) fused to human N-terminal GST-tagged elongin-C/elongin -B/N-terminal His-tagged CUL2/Rbx1 expressed in baculovirus infected Sf21 insect cells assessed as ternary complex formation at up to 100000 nM measured after 30 mins by AlphaLISA assay; outline: as §4
[12] = biological target: T1, von Hippel-Lindau disease tumor suppressor/Bcl-2-like protein 1; test: Protac activity at VHL/BCL-XL in human MOLT-4 cells assessed as induction of BCL-XL degradation measured after 16 hrs by Western blot analysis; type: cell-based; outline: as §1
Target sequence in this assay (Q07817 whole entry): as the sequence (Q07817 whole entry) above
Target sequence in this assay (P40337 whole entry): as the sequence (P40337 whole entry) above

[13] = biological target: T1, von Hippel-Lindau disease tumor suppressor/Bcl-2-like protein 1; test: Binding affinity to VHL/ BCL-XL in human RS4-11 cells assessed as ternary complex formation at up to 300 nM measured after 12 hrs by immunoprecipitation assay; type: cell-based
Target sequence in this assay (P40337 whole entry, looked up): as the sequence (P40337 whole entry) above
Target sequence in this assay (Q07817 whole entry, looked up): as the sequence (Q07817 whole entry) above

[14] = biological target: T1, von Hippel-Lindau disease tumor suppressor/Bcl-2-like protein 1; test: Binding affinity to VHL/ BCL-XL in human RS4-11 cells assessed as ternary complex formation at up to 300 nM measured after 12 hrs in presence of VHL-032 by immunoprecipitation assay; type: cell-based
Target sequence in this assay (P40337 whole entry, looked up): as the sequence (P40337 whole entry) above
Target sequence in this assay (Q07817 whole entry, looked up): as the sequence (Q07817 whole entry) above

[15] = biological target: T2, von Hippel-Lindau disease tumor suppressor/Apoptosis regulator Bcl-2 (Homo sapiens); test: Binding affinity to VHL/BCL-2 in human RS4-11 cells assessed as ternary complex formation at up to 300 nM measured after 12 hrs in presence of VHL-032 by immunoprecipitation assay; type: cell-based
[16] = biological target: T1, von Hippel-Lindau disease tumor suppressor/Bcl-2-like protein 1; test: Protac activity at VHL/BCL-XL in human RS4-11 assessed as decrease in BCL-XL protein level at up to […] measured after 16 hrs by Western blot analysis; outline: as §1
Target sequence in this assay (P40337 whole entry, looked up): as the sequence (P40337 whole entry) above
Target sequence in this assay (Q07817 whole entry, looked up): as the sequence (Q07817 whole entry) above

[17] = biological target: T1, von Hippel-Lindau disease tumor suppressor/Bcl-2-like protein 1; test: Protac activity at VHL/BCL-XL in human MOLT-4 assessed as decrease in BCL-XL protein level at up to […] measured after 16 hrs by Western blot analysis; outline: as §1
Target sequence in this assay (P40337 whole entry, looked up): as the sequence (P40337 whole entry) above
Target sequence in this assay (Q07817 whole entry, looked up): as the sequence (Q07817 whole entry) above

[18] = biological target: T2, von Hippel-Lindau disease tumor suppressor/Apoptosis regulator Bcl-2 (Homo sapiens); test: Binding affinity to VHL/BCL-2 in human RS4-11 cells assessed as ternary complex formation at up to 300 nM measured after 12 hrs by immunoprecipitation assay; type: cell-based

T2 sequence (P10415 whole entry, looked up): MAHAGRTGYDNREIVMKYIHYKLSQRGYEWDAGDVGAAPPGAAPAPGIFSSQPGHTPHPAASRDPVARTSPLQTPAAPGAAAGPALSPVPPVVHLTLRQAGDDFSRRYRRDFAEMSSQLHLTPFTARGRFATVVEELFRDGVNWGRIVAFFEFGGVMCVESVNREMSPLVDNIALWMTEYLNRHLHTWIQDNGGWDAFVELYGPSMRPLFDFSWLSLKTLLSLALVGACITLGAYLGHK
T2 sequence (P40337 whole entry, looked up): as the sequence (P40337 whole entry) above
Chain of Bcl-2-like protein 1 (Q07817 whole entry): as the sequence (Q07817 whole entry) above
Chain of Apoptosis regulator Bcl-2 (P10415 whole entry): as the sequence (P10415 whole entry, looked up) above

Cc1ncsc1-c1ccc([C@H](C)NC(=O)[C@@H]2C[C@@H](O)CN2C(=O)[C@@H](NC(=O)CCCCC(=O)NCC2(C)CCC(c3ccc(Cl)cc3)=C(CN3CCN(c4ccc(C(=O)NS(=O)(=O)c5ccc(N[C@H](CCN6CCOCC6)CSc6ccccc6)c(S(=O)(=O)C(F)(F)F)c5)cc4)CC3)C2)C(C)(C)C)cc1 (some centres undefined)
IC50 (MOLT-4): 340 nM | IC50 (RS4-11 [1]): 304 nM

Cc1ncsc1-c1ccc([C@H](C)NC(=O)[C@@H]2C[C@@H](O)CN2C(=O)[C@@H](NC(=O)CCCCCCCCCC(=O)NCC2(C)CCC(c3ccc(Cl)cc3)=C(CN3CCN(c4ccc(C(=O)NS(=O)(=O)c5ccc(N[C@H](CCN6CCOCC6)CSc6ccccc6)c(S(=O)(=O)C(F)(F)F)c5)cc4)CC3)C2)C(C)(C)C)cc1 (some centres undefined)
IC50 (MOLT-4): 74.6 nM | IC50 (RS4-11 [1]): 29.2 nM

Cc1ncsc1-c1ccc([C@H](C)NC(=O)[C@@H]2C[C@@H](O)CN2C(=O)[C@@H](NC(=O)CCCCCCCCC(=O)NC[C@@]2(C)CCC(c3ccc(Cl)cc3)=C(CN3CCN(c4ccc(C(=O)NS(=O)(=O)c5ccc(N[C@H](CCN6CCOCC6)CSc6ccccc6)c(S(=O)(=O)C(F)(F)F)c5)cc4)CC3)C2)C(C)(C)C)cc1
IC50 (RS4-11 [2]): 1040 nM | DC50 [3]: 75.2 nM | Activity [4]: Active | Kd [5]: 1.47 nM | Ki (Bcl-2-like protein 1): 2.75 nM | IC50 (Platelet): 9850 nM | IC50 (MOLT-4): 170 nM | IC50 (RS4-11 [1]): 418 nM | Activity [6]: Active | Kd [7]: 0.64 nM | Activity [8]: Active | DC50 [9]: 127 nM | Kd [10]: 0.55 nM | Activity [11]: Active

Cc1ncsc1-c1ccc([C@H](C)NC(=O)[C@@H]2C[C@@H](O)CN2C(=O)[C@@H](NC(=O)CCCCCCCCC(=O)NCC2(C)CCC(c3ccc(Cl)cc3)=C(CN3CCN(c4ccc(C(=O)NS(=O)(=O)c5ccc(N[C@H](CCN6CCOCC6)CSc6ccccc6)c(S(=O)(=O)C(F)(F)F)c5)cc4)CC3)C2)C(C)(C)C)cc1 (some centres undefined)
IC50 (RS4-11 [2]): 481 nM | DC50 [3]: 22.6 nM | Activity [4]: Active | IC50 (Platelet): 2900 nM | IC50 (MOLT-4): 32.1 nM | IC50 (RS4-11 [1]): 23.3 nM | DC50 [12]: 27.2 nM | Activity [8]: Active | DC50 [9]: 31.6 nM

Cc1ncsc1-c1ccc([C@H](C)NC(=O)[C@@H]2C[C@@H](O)CN2C(=O)[C@@H](NC(=O)CCCCCC(=O)NCC2(C)CCC(c3ccc(Cl)cc3)=C(CN3CCN(c4ccc(C(=O)NS(=O)(=O)c5ccc(N[C@H](CCN6CCOCC6)CSc6ccccc6)c(S(=O)(=O)C(F)(F)F)c5)cc4)CC3)C2)C(C)(C)C)cc1 (some centres undefined)
IC50 (MOLT-4): 307 nM

Cc1ncsc1-c1ccc([C@H](C)NC(=O)[C@@H]2C[C@@H](O)CN2C(=O)[C@@H](NC(=O)CCCCCCC(=O)NCC2(C)CCC(c3ccc(Cl)cc3)=C(CN3CCN(c4ccc(C(=O)NS(=O)(=O)c5ccc(N[C@H](CCN6CCOCC6)CSc6ccccc6)c(S(=O)(=O)C(F)(F)F)c5)cc4)CC3)C2)C(C)(C)C)cc1 (some centres undefined)
IC50 (MOLT-4): 219 nM | IC50 (RS4-11 [1]): 108 nM

Cc1ncsc1-c1ccc([C@H](C)NC(=O)[C@@H]2C[C@@H](O)CN2C(=O)[C@@H](NC(=O)CCCCCCCC(=O)NCC2(C)CCC(c3ccc(Cl)cc3)=C(CN3CCN(c4ccc(C(=O)NS(=O)(=O)c5ccc(N[C@H](CCN6CCOCC6)CSc6ccccc6)c(S(=O)(=O)C(F)(F)F)c5)cc4)CC3)C2)C(C)(C)C)cc1 (some centres undefined)
IC50 (MOLT-4): 125 nM | IC50 (RS4-11 [1]): 43.7 nM

Cc1ncsc1-c1ccc([C@H](C)NC(=O)[C@@H]2C[C@H](O)CN2C(=O)[C@@H](NC(=O)CCCCCCCCC(=O)NC[C@]2(C)CCC(c3ccc(Cl)cc3)=C(CN3CCN(c4ccc(C(=O)NS(=O)(=O)c5ccc(N[C@H](CCN6CCOCC6)CSc6ccccc6)c(S(=O)(=O)C(F)(F)F)c5)cc4)CC3)C2)C(C)(C)C)cc1
Activity [13]: Active | Activity [4]: inactive | Activity [14]: inactive | IC50 (MOLT-4): 821 nM | Activity [15]: inactive | IC50 (RS4-11 [1]): 328 nM | Activity [8]: inactive | Activity [16]: inactive | Activity [17]: inactive

Cc1ncsc1-c1ccc([C@H](C)NC(=O)[C@@H]2C[C@@H](O)CN2C(=O)[C@@H](NC(=O)CCCCCCCCCCCC(=O)NCC2(C)CCC(c3ccc(Cl)cc3)=C(CN3CCN(c4ccc(C(=O)NS(=O)(=O)c5ccc(N[C@H](CCN6CCOCC6)CSc6ccccc6)c(S(=O)(=O)C(F)(F)F)c5)cc4)CC3)C2)C(C)(C)C)cc1 (some centres undefined)
IC50 (MOLT-4): 334 nM | IC50 (RS4-11 [1]): 410 nM

CC1(C)CCC(c2ccc(Cl)cc2)=C(CN2CCN(c3ccc(C(=O)NS(=O)(=O)c4ccc(N[C@H](CCN5CCOCC5)CSc5ccccc5)c(S(=O)(=O)C(F)(F)F)c4)cc3)CC2)C1 [NAVITOCLAX]
Activity [13]: Active | Activity [14]: inactive | IC50 (Platelet): 325 nM | Activity [18]: Active

Cc1ncsc1-c1ccc([C@H](C)NC(=O)[C@@H]2C[C@@H](O)CN2C(=O)[C@@H](NC(=O)CCCCCCCCCCC(=O)NCC2(C)CCC(c3ccc(Cl)cc3)=C(CN3CCN(c4ccc(C(=O)NS(=O)(=O)c5ccc(N[C@H](CCN6CCOCC6)CSc6ccccc6)c(S(=O)(=O)C(F)(F)F)c5)cc4)CC3)C2)C(C)(C)C)cc1 (some centres undefined)
IC50 (MOLT-4): 112 nM | IC50 (RS4-11 [1]): 96.3 nM
